PRMT1 FP inh: PRMT1 (human) inhibition, primary screen; Q99873; recombinant PRMT1, activity-based probe fluorescence polarization; inhibition, % at 2.79 µM; 370,000 tested, 1.3% active;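 active = inhibition above about 21% made by adding two undisclosed values, limit read from the data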
PAD4 FP inh: inhibitors of human PAD4 | Q9UM07 | recombinant PAD4, RCA probe fluorescence polarization | inhibition, % at 6.36 µM | 330,000 tested, 0.41% active;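 active = percent inhibition above a cutoff equal to the mean of all tested compounds plus 3 SD, cut at about 15% in these data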;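 also: 0% = PAD4 with RCA probe and DMSO and 100% = probe without PAD4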
HTRA1 inhibitor: blocks human HTRA1 serine peptidase | Q92743 | recombinant HTRA1, FP-rhodamine activity-based probe, fluorescence polarization | inhibition, % at 5.96 µM | 340,000 tested, 0.5% active; in the data active = inhibition above about 36%;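 also: 0% = enzyme with DMSO and 100% = wells lacking enzyme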
SIAE inh: blocks human sialic acid acetylesterase. 370,000 tested, 0.69% active. AID 1053197. inhibition, % at 9.66 µM. SIAE FP-Rh probe binding, fluorescence polarization;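 active = inhibition above a cutoff: mean of compounds within the control limits plus 3 SD of those, cut at about 17% in these data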;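 also: 0% = plate median of compound wells and 100% = probe without SIAE protein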
mABHD4 FP: ABHD4 (mouse) inhibition, primary FP screen; 370,000 tested, 0.54% active; AID 720543; Q8VD66; inhibition, % at 8.92 µM; purified mABHD4, FP-Rh probe fluorescence polarization;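 active = inhibition exceeding the mean over every tested compound plus 3 SD, cut at about 30% in these data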;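 also: 0% = plate median of compound wells and 100% = S159A mutant with DMSO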
Target sequence (Q8VD66 whole entry, looked up): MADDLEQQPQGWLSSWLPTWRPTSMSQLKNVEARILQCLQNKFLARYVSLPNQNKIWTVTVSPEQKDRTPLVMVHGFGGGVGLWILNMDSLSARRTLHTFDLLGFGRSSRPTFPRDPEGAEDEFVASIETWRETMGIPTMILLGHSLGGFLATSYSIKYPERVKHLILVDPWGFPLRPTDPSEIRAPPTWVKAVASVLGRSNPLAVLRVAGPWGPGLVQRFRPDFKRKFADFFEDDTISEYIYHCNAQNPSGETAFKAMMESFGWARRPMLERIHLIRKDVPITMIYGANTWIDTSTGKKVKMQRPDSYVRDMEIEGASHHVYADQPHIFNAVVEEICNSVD
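Test system: mouse ABHD4 enzyme, wild type. Reagent: FP-Rh fluorescent activity-based probe, added after compound pre-incubation. Timing: pre-incubation 45 min, probe exposure 60 min, at 25 °C. Technique: FP readout, ex 525 nm / em 598 nm. Benchmarks: high control S159A mutant with DMSO, low control median of compound wells.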
TCR-CD3 inh: inhibitors of human TCR-CD3 interaction | TAMRA-labeled TCR probe fluorescence, biochemical | inhibition, % at 9.4 µM | 360,000 tested, 0.37% active; in the data active = inhibition above about 19%;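 also: recombinant mutant TCR 2C K166C tagged with TAMRA read by polarization; 0% = receptor in buffer alone and 100% = receptor with positive control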
PRMT1 confirm: confirmation of human PRMT1 inhibitors; shares compounds with PRMT1 FP inh; recombinant His-PRMT1, activity-based probe fluorescence polarization; inhibition, % at 2.79 µM; 3,300 tested, 42% active; AID 687036;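 active = mean inhibition across replicates above the hit cutoff derived for the earlier primary screen, cut at about 22% in these data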
Numbers without * were called inactive; · = no result given. Compounds with a hit are over-represented: about 2.9% of the library has one in this group of screens.

SMILES | PRMT1 FP inh | PAD4 FP inh | HTRA1 inhibitor | SIAE inh | mABHD4 FP | TCR-CD3 inh | PRMT1 confirm
Clc1ccc(N=c2ssnc2Cl)cc1 | 73* | -8 | 3 | 9 | 2 | -3 | 93*
CC(=O)N1CCN(C(=O)c2ccc3oc(CCCc4ccccc4)nc3c2)CC1 | 1 | -4 | -9 | -3 | 1 | -9 | ·
CCOc1ccc(CCNC(=O)c2ccc3[nH]ccc3c2)cc1OCC | 4 | · | · | 0 | 0 | · | ·
CCOC(=O)[C@@]12CN(C(=O)OC(C)(C)C)CC=C1N(Cc1ccc(OC)cc1)C(=O)[C@H]2CC(=O)N1CCSCC1 | -2 | · | · | 8 | 0 | · | ·
Cc1cccc2nc(CSCc3ccco3)cn12 | 27* | -4 | 5 | 15 | 5 | 5 | 15
CC(=O)Nc1ccc(C(=O)CN2C(=O)NC3(CCCCCC3)C2=O)c(F)c1 | -3 | 0 | -4 | -4 | -4 | -2 | ·
Cc1ccc(C)n1-c1ccc(N2CCOCC2)cc1 | 6 | -15 | 17 | 16 | 10 | -3 | ·
c1ccc(-c2cc3c(ccc4nonc43)nn2)cc1 | 1 | -3 | 0 | -2 | 1 | -5 | ·
CCCN(C(=O)c1cc(-c2ccco2)nc2ccccc12)c1c(N)n(Cc2ccccc2)c(=O)[nH]c1=O | 33* | 1 | 4 | 1 | -2 | 5 | 6
COc1ccc2c(c1)[C@@]1(NCCc3c1[nH]c1ccc(OC)cc31)C(=O)N2 | -9 | · | · | -7 | -2 | · | ·
COc1ccccc1NC(=O)c1sc2nc(-c3ccco3)ccc2c1N | · | -8 | -4 | · | · | · | ·
COc1ccc(F)cc1-c1cc(C(C)=O)c2n(c1=O)CCC2 | -2 | · | · | 9 | -1 | · | ·
O=C(c1sccc1Cl)N1CCC(n2nnc3ncccc32)CC1 | -4 | · | · | -3 | 5 | · | ·
CN(NC(=O)/C=C/C(=O)O)c1ncc(C(F)(F)F)cc1Cl | 35* | 7 | 6 | 5 | 4 | 2 | 6
Cc1cc(C)nc(S/C=C/C(=O)c2ccccc2F)n1 | 25* | -1 | 2 | 1 | 5 | -12 | 19
S=c1[nH]nc(-c2ccco2)n1-c1ccccc1Cl | 0 | 1 | 10 | 5 | 0 | 5 | ·
Cc1ccc(NC(=S)NNc2ncc(C(F)(F)F)cc2Cl)c(C)c1 | 0 | -5 | 12 | -6 | 14 | -4 | ·
O=C(Nc1ccc(Nc2ccccc2)cc1)c1c(F)c(F)c(F)c(F)c1F | 2 | 2 | 22 | 15 | -6 | -7 | ·
COc1ccccc1-c1cccc2c3c([nH]c12)[C@@H]1C[C@H]2[C@@H](CN1CC3)[C@H](C)ON2C | 1 | · | · | 8 | 0 | · | ·
COc1ccc(-c2cc(=O)oc3cc(OC(C)C(=O)O)ccc23)cc1 (centres undefined) | -2 | -4 | 4 | 4 | -2 | 0 | ·
CCOc1ccc(N2C(=O)CC(NCC3CCCO3)C2=O)cc1 (centres undefined) | 80* | -6 | -4 | 2 | -9 | -5 | 4
COC(=O)[C@]12C[C@H](CC(=O)N3CCN(C(=O)c4ccco4)CC3)C(=O)N(CCc3ccc(OC)c(OC)c3)C1=C[C@H](C(C)(C)C)O[C@@H]2C | 1 | · | · | -3 | 3 | · | ·
CCc1[nH]c(=O)[nH]c1C(C)S(=O)(=O)c1ccc(C)cc1 (centres undefined) | 43* | -1 | 7 | 0 | -5 | 1 | 34*
c1ccc(NNC2=NCCS2)cc1 | 29* | -2 | 0 | -5 | 0 | -1 | 1
O=C1C=CC(=O)N1c1ccc2c(c1)Cc1cc(F)ccc1-2 | 87* | · | -5 | -29 | 2 | -1 | 83*
SMILES | PRMT1 FP inh | PAD4 FP inh | HTRA1 inhibitor | SIAE inh | mABHD4 FP | TCR-CD3 inh | PRMT1 confirm
COC(=O)N1C[C@H](OC(=O)c2ccc(-c3ccccc3)cc2)[C@H]2C[C@@H]1c1ccccc1O2 | 5 | · | · | -2 | 4 | 1 | ·
NC(=O)[C@H]1CC2(CC(c3cccc(NC(=O)COc4ccc(Cl)cc4)c3)=NO2)CN1C(=O)c1ccc(Cl)cc1 (some centres undefined) | 1 | 1 | -54 | -43 | -69 | 14 | ·
O=c1c2ccccc2nc(SCc2nnc(-c3ccccc3Br)o2)n1Cc1ccco1 | 69* | 6 | -32 | -7 | -15 | 6 | 58*
O[C@H](COc1cccc(Cl)c1)CN1CCC(C(O)(c2ccccc2)c2ccccc2)CC1 | -4 | · | · | -2 | 9 | · | ·
Cn1c(=O)c2c([nH]c(=S)n2CCCc2ccccc2)n(C)c1=O | 41* | 3 | 4 | 6 | 0 | 13 | 64*
O=C(COC(=O)c1cc[n+]([O-])cc1)Nc1ccc(Br)cc1 | 0 | -1 | -10 | -11 | -10 | -1 | ·
O=C(O)CCCCN1C(=O)C=CC1=O | 77* | · | · | 1 | 7 | -3 | 95*
CC1CCC2C(=O)N(c3ccc(S(=O)(=O)c4ccccc4)cc3)C(=O)C2C1 (centres undefined) | 45* | 4 | 6 | -8 | -6 | 2 | 5
O=C(CCc1nc(-c2ccccc2F)no1)NCCc1ccc(F)cc1 | 0 | · | · | 7 | 0 | · | ·
CCCCc1c(O)nc(SCC(=O)Nc2cccc3ccccc23)n(-c2ccccc2OC)c1=O | 42* | -3 | -2 | -6 | -9 | -5 | 23*
C=CCn1cccc(/C=C/C(=O)c2ccc(C(C)(C)C)cc2)c1=S | 27* | -7 | -29 | -9 | 1 | 0 | 1
N#Cc1ccc(/C=N/NC(=S)Nc2ccc(S(=O)(=O)N3CCOCC3)cc2)cc1 | -4 | -3 | -11 | -8 | 3 | -2 | ·
CCN(CC)c1ccc2cc(-c3nc(-c4ccc(OC)cc4)cs3)c(=O)oc2c1 | 45* | -10 | · | -6 | 3 | -1 | 78*
COc1cc(/C=N/n2nnnc2N)ccc1OC(C)=O | 2 | · | 4 | 1 | 4 | -10 | ·
Cc1ccc(CS(=O)(=O)Cc2ccc(C(=O)NCc3ccccn3)o2)cc1 | 34* | 1 | 6 | -1 | 6 | -7 | 8
COc1ccc(C(=O)NC(=S)NNC(=O)c2ccco2)cc1 | 1 | -1 | 9 | 1 | 0 | 16 | ·
CCN(CC)C(=O)CC[C@@H]1CC[C@]2(CCCN(C(=O)c3ccno3)C2)O1 | -1 | · | · | 0 | -1 | · | ·
Cc1ccc(CNC(=O)COc2ccc(C)nc2[N+](=O)[O-])cc1 | -2 | 0 | 3 | 2 | -1 | 9 | ·
O=C(NC1CCN(Cc2ccccc2)CC1)c1cc(S(=O)(=O)N2CCOCC2)ccc1Cl | 113* | · | 5 | 1 | 10 | 2 | 5
C=CCN(CC#Cc1ccccc1)Cc1ccc(OC)cc1 | 0 | · | · | -1 | 2 | · | ·

From PubChem
